These results are taken from ChEMBL document CHEMBL1155527 (J Med Chem, 2010).

≈ marks a conversion by molar mass, not a printed value. Where only a bound is given, the exact number is not on record here.

Series [1] has as its target Neuronal acetylcholine receptor subunit alpha-7 (Rattus norvegicus, UniProt Q05941). Kind of series: Agonist activity at rat alpha7 nAChR expressed in rat GH4C1 cells assessed as calcium flux by FLIPR. The series is classed as functional, cell-based, GH4-C1. Summed up:
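Cells were loaded 40 min at 37 °C with 4 μM Fluo-4-AM in HBSS-HEPES pH 7.4 with probenecid. FLIPR Ca2+ flux was read for ~10 min after compound addition. MAX-MIN was normalized to positive control and fitted to a variable-slope sigmoid. Triplicate points from a single experiment.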
(In general: Calcium flux is commonly read through the fluorescence of an indicator in the cells.)

Series [2] is described as follows: Selectivity ratio of EC50 for human alpha1 nAChR to EC50 for rat alpha7 nAChR.
In series [3] the target is T1, 5-hydroxytryptamine receptor 3A (Homo sapiens, UniProt P46098).
T1 sequence (P46098 whole entry): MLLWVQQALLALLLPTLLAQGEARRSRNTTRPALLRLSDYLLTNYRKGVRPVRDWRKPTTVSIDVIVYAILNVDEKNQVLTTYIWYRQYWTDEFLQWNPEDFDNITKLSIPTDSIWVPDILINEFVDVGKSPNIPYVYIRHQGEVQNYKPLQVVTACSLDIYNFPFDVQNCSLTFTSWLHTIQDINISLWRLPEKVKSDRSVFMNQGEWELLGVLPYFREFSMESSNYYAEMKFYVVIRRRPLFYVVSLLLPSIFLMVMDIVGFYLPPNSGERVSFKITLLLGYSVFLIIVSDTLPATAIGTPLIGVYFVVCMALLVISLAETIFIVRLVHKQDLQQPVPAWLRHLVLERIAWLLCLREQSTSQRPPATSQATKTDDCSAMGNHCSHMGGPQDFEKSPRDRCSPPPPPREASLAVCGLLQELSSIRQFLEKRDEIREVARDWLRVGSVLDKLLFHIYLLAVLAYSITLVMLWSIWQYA
Kind of series: Antagonist activity at human 5HT3A receptor expressed in HEK293 cells by FLIPR assay.

Series [4] is described as follows: Selectivity ratio of EC50 for human alpha3 nAChR to EC50 for rat alpha7 nAChR.
Series [5] deals with CYP2C9 (Homo sapiens, UniProt P11712). Nature of the series: Inhibition of CYP2C9 at 3 uM by Gentest method. The series is classed as ADME.
Chain of CYP2C9 (P11712 whole entry): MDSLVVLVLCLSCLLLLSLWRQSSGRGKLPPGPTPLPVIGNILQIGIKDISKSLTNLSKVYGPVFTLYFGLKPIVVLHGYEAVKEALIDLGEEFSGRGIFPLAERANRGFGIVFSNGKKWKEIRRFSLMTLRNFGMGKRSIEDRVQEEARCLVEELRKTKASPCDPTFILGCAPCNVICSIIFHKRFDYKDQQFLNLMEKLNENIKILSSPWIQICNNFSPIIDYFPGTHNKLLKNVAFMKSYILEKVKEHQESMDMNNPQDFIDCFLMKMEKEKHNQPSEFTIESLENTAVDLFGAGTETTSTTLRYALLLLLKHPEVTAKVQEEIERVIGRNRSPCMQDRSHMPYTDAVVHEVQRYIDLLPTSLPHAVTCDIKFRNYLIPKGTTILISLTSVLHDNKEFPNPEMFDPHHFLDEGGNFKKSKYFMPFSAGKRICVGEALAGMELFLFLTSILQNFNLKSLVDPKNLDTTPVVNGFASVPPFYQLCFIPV
The target in series [6] is CYP2D6 (Homo sapiens, UniProt P10635). Kind of series: Inhibition of CYP2D6 at 3 uM by Gentest method. Format: ADME.
Chain of CYP2D6 (P10635 whole entry): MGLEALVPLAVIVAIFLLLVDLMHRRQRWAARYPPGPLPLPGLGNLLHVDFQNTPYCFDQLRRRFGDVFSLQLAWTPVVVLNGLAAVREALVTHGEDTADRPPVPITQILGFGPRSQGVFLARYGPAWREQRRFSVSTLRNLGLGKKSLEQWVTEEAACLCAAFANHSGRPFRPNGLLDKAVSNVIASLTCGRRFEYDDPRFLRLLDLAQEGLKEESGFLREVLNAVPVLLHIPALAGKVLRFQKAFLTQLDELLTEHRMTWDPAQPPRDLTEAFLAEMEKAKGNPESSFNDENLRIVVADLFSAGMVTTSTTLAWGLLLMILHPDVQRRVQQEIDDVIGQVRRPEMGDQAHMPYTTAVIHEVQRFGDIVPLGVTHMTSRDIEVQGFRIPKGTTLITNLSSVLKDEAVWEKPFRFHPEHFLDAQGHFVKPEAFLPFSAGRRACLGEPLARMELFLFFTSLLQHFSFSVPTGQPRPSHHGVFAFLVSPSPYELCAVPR
Series [7] has as its system CYP3A4. Kind of series: Metabolic stability assessed as compound remaining after 1 hr in presence of human CYP3A4. Format: ADME. Conditions: read-out: Stability.
In series [8] the target is CYP3A4 (Homo sapiens, UniProt P08684). Kind of series: Inhibition of CYP3A4 at 3 uM by Gentest method. Format: ADME.
Chain of CYP3A4 (Homo sapiens, UniProt P08684) (P08684 whole entry): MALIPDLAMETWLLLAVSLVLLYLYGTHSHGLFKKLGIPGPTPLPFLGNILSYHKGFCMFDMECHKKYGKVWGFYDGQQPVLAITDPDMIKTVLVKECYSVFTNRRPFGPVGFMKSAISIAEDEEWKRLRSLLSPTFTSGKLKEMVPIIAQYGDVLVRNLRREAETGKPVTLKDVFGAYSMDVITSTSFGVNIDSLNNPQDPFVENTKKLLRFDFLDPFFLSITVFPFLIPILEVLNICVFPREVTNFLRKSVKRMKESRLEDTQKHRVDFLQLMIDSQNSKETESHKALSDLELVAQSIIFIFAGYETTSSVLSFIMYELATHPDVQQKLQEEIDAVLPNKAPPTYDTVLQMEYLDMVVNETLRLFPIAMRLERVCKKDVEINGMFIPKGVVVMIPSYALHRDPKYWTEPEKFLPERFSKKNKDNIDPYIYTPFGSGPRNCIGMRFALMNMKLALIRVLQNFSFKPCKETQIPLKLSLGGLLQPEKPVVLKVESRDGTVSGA
Series [9] in a line: Solubility in ammonium acetate buffer at pH 7.4 by pseudothermodynamic equilibrium assay. The series is classed as physicochemical.
Series [10] in a line: Intrinsic clearance in rat liver microsomes by LC-MS/MS analysis. Format: ADME, Microsome. In short, it runs like this:
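Rat liver microsomes (0.633 mg/mL protein in 0.1 M potassium phosphate pH 7.4 with EDTA) were incubated with test compound and NADPH regenerating agent for 15 min at 37 °C, against a time-0 control, in duplicate. Reactions were quenched with cold acetonitrile, centrifuged, and supernatants analyzed by LC-MS.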

Chain of Neuronal acetylcholine receptor subunit alpha-7 (Q05941 whole entry): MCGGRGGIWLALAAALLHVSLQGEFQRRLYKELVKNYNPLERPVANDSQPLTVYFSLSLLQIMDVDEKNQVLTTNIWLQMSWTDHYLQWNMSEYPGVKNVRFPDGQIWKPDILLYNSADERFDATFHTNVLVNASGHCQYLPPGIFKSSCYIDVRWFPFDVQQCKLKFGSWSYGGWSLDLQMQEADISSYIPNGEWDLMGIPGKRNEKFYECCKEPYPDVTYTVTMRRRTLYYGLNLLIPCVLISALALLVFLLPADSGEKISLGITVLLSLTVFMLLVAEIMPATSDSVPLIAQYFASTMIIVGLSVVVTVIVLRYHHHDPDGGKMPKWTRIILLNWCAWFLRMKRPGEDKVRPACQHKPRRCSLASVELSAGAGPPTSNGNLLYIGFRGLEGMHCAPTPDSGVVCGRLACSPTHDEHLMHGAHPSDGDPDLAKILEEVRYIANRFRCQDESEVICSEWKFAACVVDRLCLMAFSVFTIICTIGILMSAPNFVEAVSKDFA

As a reminder, the EC50 is the concentration needed to bring the measured effect to its halfway point. For orientation: IC50 means the concentration needed to halve the response being measured. Higher therefore signals lower potency. In general, inhibition refers to the relative decrease from the control value, in per cent. As a reminder, the thermodynamic solubility is the concentration in solution at equilibrium with solid. For `O=C(NCCCCN1CCCCC1)Nc1ccc(-c2ccc(F)nc2)nc1`, the EC50 in series [1] worked out at 530 nM. Further, the Ratio EC50 in series [2] and in series [4] was greater than 30 throughout. Further, the IC50 in series [3] was greater than 30000 nM. The inhibition at 3 µM in series [5] was -10%; in [6], 8%; in [8], -19%. In series [7], the remaining at 1 h worked out at 100%. The thermodynamic solubility in [9] came out at 205 µM (≈ 76.1 µg/mL).

In the case of `O=C(NCCCCN1CCCCC1)Nc1ccc(-c2ccccc2F)nc1`, the EC50 in series [1] stood at 150 nM. Moreover, the results for the Ratio EC50 in [2] and in series [4] were greater than 30 and 5.6, respectively. Moreover, the IC50 in series [3] was greater than 30000 nM. Moreover, the inhibition at 3 µM in [5] is -10%; in [8] it was -3%. Besides, in series [7], the remaining at 1 h worked out at 100%. For the same compound, the solubility (thermodynamic) in [9] came to 196 µM (≈ 72.6 µg/mL).

In the case of `O=C(NCCCCN1CCCCC1)Nc1ccc(-c2ccc(F)nc2)cc1`, the EC50 in series [1] was found to be 120 nM. The Ratio EC50 is greater than 30 in series [2] and 1.2 in series [4]. In series [3], this compound showed an IC50 greater than 30000 nM. The inhibition at 3 µM in series [5] was -18%; in series [8] it was -22%. The remaining at 1 h in series [7] stood at 100%. In [9], this compound displayed a thermodynamic solubility of 158 µM (≈ 58.5 µg/mL).

For the compound `O=C(NCCCCN1CCOCC1)Nc1ccc(-c2cccnc2)cc1`, in series [1], the EC50 amounted to 490 nM.

With `O=C(NCCCCN1CCCCC1)Nc1ccc(-c2ccccc2F)cc1`, the concentration giving a half-maximal response (EC50) in [1] is 130 nM. Moreover, the Ratio EC50 was 8.2 in series [2] and 1.2 in [4]. Moreover, inhibition in series [3] was half-maximal at 5700 nM (IC50). In addition, the inhibition at 3 µM in [5] was -1%; in [8] it was -17%. Further, the remaining at 1 h in series [7] came out at 88%. For the same compound, the solubility (thermodynamic) in series [9] came out at 95 µM (≈ 35.1 µg/mL).

Take `O=C(NCCCCN1CCCCC1)Nc1ccc(-c2ccccc2)cc1`: in series [1], the EC50 was determined as 260 nM. In addition, the Ratio EC50 in series [2] was greater than 30; in series [4], 2.8. This compound also displayed an IC50 in [3] of 7900 nM. In addition, in [5], the inhibition at 3 µM turned out to be 2%. Moreover, the remaining at 1 h in series [7] is 100%. In [9], this compound had a thermodynamic solubility of 108 µM (≈ 38 µg/mL).

Regarding `COc1ccccc1-c1ccc(NC(=O)NCCCCN2CCCCC2)cc1`, in [1], the EC50 amounted to 140 nM. Further, the figures for the Ratio EC50 in series [2] and in [4] were 7.7 and 1.1, respectively. Also, in series [3], the IC50 stood at 7800 nM. Also, the inhibition at 3 µM is -2% in [5] and 5% in series [8]. Further, the remaining at 1 h in series [7] was found to be 100%. Moreover, in series [9], the thermodynamic solubility amounted to 114 µM (≈ 43.5 µg/mL).

In the case of `O=C(NCCCCN1CCCCC1)Nc1ccc(-c2ccc(F)cc2)cc1`, the Ratio EC50 worked out at 8 in [2] and 1.7 in [4]. In series [3], the half-inhibitory concentration (IC50) worked out at 5800 nM. The inhibition at 3 µM in series [5] is -16%; in series [8] it was -13%. Also, the remaining at 1 h in [7] stood at 100%. In series [9], this compound showed a thermodynamic solubility of 20 µM (≈ 7.39 µg/mL).

In the case of `O=C(NCCCCN1CCCCC1)Nc1ccc(-c2ccccn2)nc1`, the EC50 in series [1] is 390 nM. The Ratio EC50 was greater than 30 in series [2] and 9.88 in [4]. In addition, the IC50 in series [3] was greater than 30000 nM. Moreover, the inhibition at 3 µM was -3% in series [5], 22% in series [6] and 0% in [8]. Moreover, the remaining at 1 h in series [7] was 100%. Moreover, the thermodynamic solubility in series [9] was found to be 171 µM (≈ 60.4 µg/mL).

For `COc1ccccc1-c1ccc(NC(=O)NCCCCN2CCCCC2)cn1`, the EC50 in [1] is 230 nM. In addition, the Ratio EC50 in [2] is greater than 30; in series [4], 3.9. For the same compound, in series [3], the IC50 was greater than 30000 nM. Moreover, the inhibition at 3 µM in series [5] is 6%; in series [6], 8%; in series [8], 8%. The remaining at 1 h in series [7] came to 88%. Further, the thermodynamic solubility in [9] was 174 µM (≈ 66.6 µg/mL).

For the compound `O=C(NCCCCN1CCCCC1)Nc1ccc(-c2ccccn2)cc1`, the EC50 in series [1] turned out to be 130 nM. For the same compound, the figures for the Ratio EC50 in series [2] and in series [4] were greater than 30 and 5, respectively. The IC50 in [3] was greater than 30000 nM. Also, the inhibition at 3 µM in [5] is 0%; in series [6], 15%; in series [8], -2%. Moreover, the remaining at 1 h in [7] was found to be 97%. In addition, the thermodynamic solubility in series [9] worked out at 153 µM (≈ 53.9 µg/mL).

Regarding `O=C(CCCCN1CCCCC1)Nc1ccc(-c2cccnc2)cc1`, the EC50 in [1] was 350 nM.

As to `O=C(NCCCCN1CCCCC1)Nc1ccc(-c2cccnc2)cc1`, the EC50 in series [1] was determined as 120 nM.

What is called microsomal CLint is the rate of metabolic loss divided by the concentration. For `O=C(NCCCCN1CCCCC1)Nc1ccc(-c2ccccc2)nc1`, the EC50 in series [1] worked out at 120 nM. For the same compound, the figures for the Ratio EC50 in series [2] and in series [4] were greater than 30 and 10.1, respectively. For the same compound, in series [10], the microsomal CLint turned out to be 18 µL/min/mg. The compound also gave an IC50 in series [3] greater than 30000 nM. Also, the inhibition at 3 µM in series [5] is -4%; in series [6], 6%; in series [8] it was -21%. Besides, the remaining at 1 h in series [7] is 100%. Further, the thermodynamic solubility in series [9] came to 193 µM (≈ 68 µg/mL).

For the compound `O=C(CCCCCN1CCCCC1)Nc1ccc(-c2cccnc2)cc1`, the EC50 in series [1] turned out to be 890 nM.
